{"data": "Published values collected from several papers", "target": "Serine/threonine-protein kinase TNNI3K (TNNI3K, Homo sapiens, UniProt Q59H18)", "Residues used in one study (Q59H18 1-835)": "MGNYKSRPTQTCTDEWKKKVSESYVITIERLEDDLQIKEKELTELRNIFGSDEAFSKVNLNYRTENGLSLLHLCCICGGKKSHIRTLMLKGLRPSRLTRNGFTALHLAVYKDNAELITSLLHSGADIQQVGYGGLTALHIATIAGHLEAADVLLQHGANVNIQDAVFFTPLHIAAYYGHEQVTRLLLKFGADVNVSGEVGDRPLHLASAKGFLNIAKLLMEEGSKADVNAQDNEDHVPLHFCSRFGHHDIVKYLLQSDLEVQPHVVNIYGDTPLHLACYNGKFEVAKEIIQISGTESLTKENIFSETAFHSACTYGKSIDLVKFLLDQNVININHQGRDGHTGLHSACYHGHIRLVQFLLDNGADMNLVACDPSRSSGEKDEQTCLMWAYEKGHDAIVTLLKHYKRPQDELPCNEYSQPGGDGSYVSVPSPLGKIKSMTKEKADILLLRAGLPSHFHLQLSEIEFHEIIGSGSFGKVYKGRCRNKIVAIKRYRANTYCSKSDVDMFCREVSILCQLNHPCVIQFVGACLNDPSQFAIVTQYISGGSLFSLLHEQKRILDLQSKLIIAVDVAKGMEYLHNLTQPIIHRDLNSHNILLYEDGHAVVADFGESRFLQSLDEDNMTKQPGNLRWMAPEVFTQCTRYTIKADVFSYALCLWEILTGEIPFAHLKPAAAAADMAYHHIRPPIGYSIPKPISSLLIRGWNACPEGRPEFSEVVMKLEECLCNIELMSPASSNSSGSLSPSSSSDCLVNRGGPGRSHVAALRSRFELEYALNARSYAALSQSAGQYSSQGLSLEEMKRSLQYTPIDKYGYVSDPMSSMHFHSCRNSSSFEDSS", "note": "Compare with care: the assays were run in different laboratories."}
{"Structure (SMILES)": "O=C(c1ccc(Nc2ncc(Cl)c(-c3ccc(Cl)s3)n2)cc1)N1CCC(N2CCCC2)CC1", "read-out": "binding", "technique": "competition with immobilised ligand", "concentration": "1 µM", "remaining binding": "50%"}
{"Structure (SMILES)": "Cc1noc([C@H]2C[C@@H](c3ccc(C(F)(F)F)cc3)CN(C(=O)N3CCS(=O)(=O)C3)C2)n1", "read-out": "cell-free assay", "technique": "competition with immobilised ligand", "concentration": "1 µM", "remaining binding": "100%"}
{"Structure (SMILES)": "FC(F)(F)Oc1cccc(-c2cnc3ccc(-c4ccncc4)nn23)c1", "read-out": "binding", "technique": "competition with immobilised ligand", "concentration": "5 µM", "remaining binding": "91%"}
{"Structure (SMILES)": "COc1cnc(Nc2cccc(S(N)(=O)=O)c2)nc1N1CCN(c2ccccc2)CC1", "read-out": "binding", "technique": "competition with immobilised ligand", "concentration": "1 µM", "remaining binding": "96%"}
{"Structure (SMILES)": "COc1ccnn2ncc(-c3ccnc(N(C)C)n3)c12", "read-out": "binding", "concentration": "1 µM", "remaining binding": "93%"}
{"Structure (SMILES)": "Nc1ncc2c(n1)-c1c([nH]c3ccc(C#CC4CC4)cc13)CCCC2", "read-out": "binding", "technique": "competition with immobilised ligand", "concentration": "1 µM", "remaining binding": "94%"}
{"Structure (SMILES)": "O=C(NCCCN1CCOCC1)c1ccc(Nc2ncc(Cl)c(-c3ccc(Cl)s3)n2)cc1", "read-out": "binding", "technique": "competition with immobilised ligand", "concentration": "1 µM", "remaining binding": "78%"}
{"Structure (SMILES)": "CCN1CCN(Cc2ccc(C(=O)Nc3ccc(C)c(Oc4ccc5c(c4)CC(=O)N5)c3)cc2C(F)(F)F)CC1", "read-out": "binding", "technique": "competition with immobilised ligand", "concentration": "1 µM", "remaining binding": "88%"}
{"Structure (SMILES)": "Cc1cnn2ncc(-c3ccnc(N(C)C)n3)c2c1", "read-out": "binding", "concentration": "1 µM", "remaining binding": "100%"}
{"Structure (SMILES)": "Cc1nc(N2CC[C@@H](O)C2)ncc1-c1cc(C(F)(F)F)cc2[nH]ncc12", "read-out": "cell-free assay", "technique": "competition with immobilised ligand", "concentration": "1 µM", "remaining binding": "87%"}
{"Structure (SMILES)": "CN(C)c1ncc(F)c(-c2cnn3ncccc23)n1", "read-out": "binding", "concentration": "1 µM", "remaining binding": "100%"}
{"Structure (SMILES)": "Cc1cnc(Nc2ccc(C(=O)N3CCC(N4CCCC4)CC3)cc2)nc1-c1cc2ccccc2s1", "read-out": "binding", "technique": "competition with immobilised ligand", "concentration": "1 µM", "remaining binding": "31%"}
{"Structure (SMILES)": "C[C@H]1CCN(c2nccc(-c3cnn4ncccc34)n2)C1", "read-out": "binding", "concentration": "1 µM", "remaining binding": "100%"}
{"Structure (SMILES)": "O=C(Nc1c[nH]nc1C(=O)NC1CCNCC1)c1cc(F)cc(F)c1", "read-out": "binding", "technique": "competition with immobilised ligand", "concentration": "1 µM", "remaining binding": "95%"}
{"Structure (SMILES)": "CCOC(=O)c1cc2cc(-c3cc(C(=O)NCc4ccc(C(=O)O)cc4)nn3C)ccc2[nH]1", "read-out": "cell-free assay", "technique": "competition with immobilised ligand", "concentration": "0.1 µM", "remaining binding": "100%"}
{"Structure (SMILES)": "C[C@@H](c1ccc(-n2cnc3c(N)ncnc32)cc1)N1CCc2nn(C)c(Cc3ccccc3)c2C1=O", "read-out": "binding", "technique": "competition with immobilised ligand", "concentration": "0.1 µM", "remaining binding": "88%"}
{"Structure (SMILES)": "CC1CCCN1c1nccc(-c2cnn3ncccc23)n1 (stereo not shown)", "read-out": "binding", "concentration": "1 µM", "remaining binding": "99%"}
{"Structure (SMILES)": "O=C(NCCCC1CCCCC1)c1ccc(CNC(=O)c2cnn(-c3ccccc3)c2C(F)(F)F)cc1", "read-out": "cell-free assay", "technique": "competition with immobilised ligand", "concentration": "0.1 µM", "remaining binding": "79%"}
{"Structure (SMILES)": "N[C@@H]1CCN(c2nccc(-c3cnn4ncccc34)n2)C1", "read-out": "binding", "concentration": "1 µM", "remaining binding": "94%"}
{"Structure (SMILES)": "COc1ccc2cc(OCC3(C(=O)O)CN(C(=O)c4ccc(F)cc4)C3)ccc2c1", "read-out": "cell-free assay", "technique": "competition with immobilised ligand", "concentration": "1 µM", "remaining binding": "100%"}
{"Structure (SMILES)": "CN(C)c1nccc(-c2cnn3ncccc23)n1", "read-out": "binding", "concentration": "1 µM", "remaining binding": "100%"}
{"Structure (SMILES)": "COc1ccc2c(O[C@@H]3C[C@H]4C(=O)N[C@]5(C(=O)O)CC5/C=C\\CCCCC[C@H](NC(=O)OC5CCCC5)C(=O)N4C3)cc(-c3csc(NC(=O)C(C)C)n3)nc2c1C (stereo partly shown)", "read-out": "cell-free assay", "technique": "competition with immobilised ligand", "concentration": "1 µM", "remaining binding": "100%"}
